Assay results from ChEMBL document CHEMBL2150950, “Effect of 4-aryl-2-methyl-5-nitro-1,4-dihydropyridine-3-carboxylates on the guinea pig papillary muscle and isolated human vena saphena magna that is used for coronary artery bypass grafting” (2011).
Calls of active or inactive are those of the source. No cut-off for these calls is given here.

What was measured:
[1] = (§1) Ionotropic effect in guinea pig ventricle papillary muscles assessed as lengthening of 25% repolarized cardiac action potential duration time at 10^-6 M by microelectrode technique relative to untreated control (reference value: 120 to 131 APD25 ms) in presence of 1 x 10^-6 M IKr channel blocker Sotalol; format: functional, Cavia porcellus
[2] = Ionotropic effect in guinea pig right ventricle papillary muscles assessed as contraction force at 10^-4 M by force transduction assay relative to untreated control (reference value: 100%) in presence of 2 x 10^-5 M KATP channel blocker glibenclamide; format: functional, Cavia porcellus, Heart right ventricle
[3] = (§2) Ionotropic effect in guinea pig ventricle papillary muscles assessed as lengthening of 90% repolarized cardiac action potential duration time at 10^-5 M by microelectrode technique relative to untreated control (reference value: 209 to 222 APD50 ms) in presence of 3.1 x 10^-6 M inward rectifier current blocker BaCl2; format: functional, Cavia porcellus
[4] = Ionotropic effect in guinea pig right ventricle papillary muscles assessed as contraction force at 10^-5 M by force transduction assay relative to untreated control (reference value: 100%) in presence of 2 x 10^-5 M KATP channel blocker glibenclamide; format: functional, Cavia porcellus, Heart right ventricle
[5] = as §1, with “of 10%” for “of 25%”, “at 10^-5” for “at 10^-6”, “value: 52” for “value: 120”, “to 54 APD10” for “to 131 APD25”; format: functional, Cavia porcellus
[6] = Ionotropic effect in guinea pig right ventricle papillary muscles assessed as contraction force at 10^-5 M by force transduction assay relative to untreated control (reference value: 100%) in presence of 1 x 10^-6 M IKr channel blocker Sotalol; format: functional, Cavia porcellus, Heart right ventricle
[7] = (§3) Ionotropic effect in guinea pig ventricle papillary muscles assessed as lengthening of 50% repolarized cardiac action potential duration time at 10^-6 M by microelectrode technique relative to untreated control (reference value: 132 to 176 APD50 ms); format: functional, Cavia porcellus, Papillary muscle
[8] = as §1, with “at 10^-7” for “at 10^-6”; format: functional, Cavia porcellus
[9] = Ionotropic effect in guinea pig ventricle papillary muscles assessed as lengthening of 10% repolarized cardiac action potential duration time at 10^-6 M by microelectrode technique relative to untreated control (reference value: 37 to 47 APD10 ms); format: functional, Cavia porcellus, Papillary muscle
[10] = Ionotropic effect in guinea pig ventricle papillary muscles assessed as lengthening of 90% repolarized cardiac action potential duration time at 10^-4 M by microelectrode technique relative to untreated control (reference value: 132 to 176 APD50 ms); format: functional, Cavia porcellus, Papillary muscle
[11] = as §3, with “10^-4” for “10^-6”, “180” for “132”, “192” for “176”, “ms) in presence of 2 x 10^-5 M KATP channel blocker glibenclamide” for “ms)”; format: functional, Cavia porcellus
[12] = as §1, with “of 90%” for “of 25%”, “at 10^-7” for “at 10^-6”, “value: 209” for “value: 120”, “to 222 APD50” for “to 131 APD25”; format: functional, Cavia porcellus
[13] = as §2, with “2” for “3.1”, “10^-5” for “10^-6”, “KATP channel” for “inward rectifier current”, “glibenclamide” for “BaCl2”; format: functional, Cavia porcellus
[14] = Ionotropic effect in guinea pig right ventricle papillary muscles assessed as contraction force at 10^-4 M by force transduction assay relative to untreated control (reference value: 100%) in presence of 1 x 10^-6 M IKr channel blocker Sotalol; format: functional, Cavia porcellus, Heart right ventricle
[15] = as §2, with “25%” for “90%”, “120” for “209”, “131 APD25” for “222 APD50”; format: functional, Cavia porcellus
[16] = as §2, with “50%” for “90%”, “10^-7” for “10^-5”, “180” for “209”, “192” for “222”; format: functional, Cavia porcellus
[17] = Ionotropic effect in guinea pig right ventricle papillary muscles assessed as contraction force at 10^-6 M by force transduction assay relative to untreated control (reference value: 100%); format: functional, Cavia porcellus, Papillary muscle
[18] = as §1, with “at 10^-4” for “at 10^-6”, “of 2” for “of 1”, “x 10^-5” for “x 10^-6”, “M KATP” for “M IKr”, “blocker glibenclamide” for “blocker Sotalol”; format: functional, Cavia porcellus
[19] = as §2, with “10%” for “90%”, “10^-6” for “10^-5”, “52” for “209”, “54 APD10” for “222 APD50”; format: functional, Cavia porcellus
[20] = Vasodilatory activity in human vena saphena magna assessed as reduction in phenylephrine-induced smooth muscle contraction at 0.1 uM; format: functional; parameters: scale not given: the % may be the effect or the level left
Summary of the method: (§4)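 Saphenous vein rings came from 37 CABG patients. They were bathed in Tyrode's solution (mM: NaCl 137, KCl 5.4, CaCl2 1.8, MgCl2 0.9, Tris HCl 10, glucose 5; pH 7.4), equilibrated 45–60 min and washed every 15 min. Rings were precontracted with 10^-4 M phenylephrine, then given cumulative test agent at 10^-7 to 10^-4 M. Isometric relaxation was recorded, as means ± SE.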

[21] = as §1, with “at 10^-5” for “at 10^-6”; format: functional, Cavia porcellus
[22] = as §2, with “10%” for “90%”, “52” for “209”, “54 APD10” for “222 APD50”; format: functional, Cavia porcellus
[23] = Ionotropic effect in guinea pig ventricle papillary muscles assessed as lengthening of 90% repolarized cardiac action potential duration time at 10^-6 M by microelectrode technique relative to untreated control (reference value: 132 to 176 APD50 ms); format: functional, Cavia porcellus, Papillary muscle
[24] = Ionotropic effect in guinea pig right ventricle papillary muscles assessed as contraction force at 10^-5 M by force transduction assay relative to untreated control (reference value: 100%); format: functional, Cavia porcellus, Papillary muscle
[25] = Ionotropic effect in guinea pig ventricle papillary muscles assessed as lengthening of 10% repolarized cardiac action potential duration time at 10^-4 M by microelectrode technique relative to untreated control (reference value: 37 to 47 APD10 ms); format: functional, Cavia porcellus, Papillary muscle
[26] = as §2, with “10^-6” for “10^-5”, “2” for “3.1”, “10^-5” for “10^-6”, “KATP channel” for “inward rectifier current”, “glibenclamide” for “BaCl2”; format: functional, Cavia porcellus
[27] = Ionotropic effect in guinea pig ventricle papillary muscles assessed as lengthening of 90% repolarized cardiac action potential duration time at 10^-5 M by microelectrode technique relative to untreated control (reference value: 132 to 176 APD50 ms); format: functional, Cavia porcellus, Papillary muscle
[28] = Ionotropic effect in guinea pig ventricle papillary muscles assessed as lengthening of 10% repolarized cardiac action potential duration time at 10^-7 M by microelectrode technique relative to untreated control (reference value: 37 to 47 APD10 ms); format: functional, Cavia porcellus, Papillary muscle
[29] = as §1, with “of 50%” for “of 25%”, “at 10^-5” for “at 10^-6”, “value: 180” for “value: 120”, “to 192 APD50” for “to 131 APD25”; format: functional, Cavia porcellus
[30] = Vasodilatory activity in human vena saphena magna assessed as relaxation of phenylephrine-induced smooth muscle contraction at 10^-7 to 10^-4 M; format: functional; summary of the method: as §4
[31] = as §1, with “of 90%” for “of 25%”, “at 10^-4” for “at 10^-6”, “value: 209” for “value: 120”, “to 222 APD50” for “to 131 APD25”; format: functional, Cavia porcellus

Structure (SMILES): CCCOCCOC(=O)C1=C(C)NC=C([N+](=O)[O-])C1c1ccccc1OC(F)F (stereo unspecified)
- Time [1]: 132.9 ms
- Activity [2]: 211%
- Time [3]: 260.5 ms
- Activity [4]: 163%
- Time [5]: 54.6 ms
- Activity [6]: 100.2%
- Time [7]: 196 ms
- Time [8]: 130 ms
- Time [9]: 41.4 ms
- Time [10]: 256 ms
- Time [11]: 247 ms
- Time [12]: 224.4 ms
- Time [13]: 265 ms
- Activity [14]: 154.8%
- Time [15]: 155 ms
- Time [16]: 210 ms
- Activity [17]: 120%
- Time [18]: 164.8 ms
- Time [19]: 60.9 ms
- Activity [20]: 26%
- Time [21]: 133.6 ms
- Time [22]: 63.4 ms
- Time [23]: 229 ms
- Activity [24]: 134%
- Time [25]: 55.5 ms
- Time [26]: 247 ms
- Time [27]: 238.5 ms
- Time [28]: 40 ms
- Time [29]: 199 ms
- Activity [30]: Active
- Time [31]: 250.8 ms
